Several values for one entry are separate records, joined by “and”; a condition that tells them apart may be missing. Identical values can stand only once. Like-named read-outs stand apart in the source and are kept apart here.
Columns and labels:
[1] = Semimechanistic population PK model; assay type: in vivo, human; details: for CLint of M20 in liver / CLint of M2 in liver / Absorption lag time / CLint to form M2 in liver / CLint to form M20 in liver / Central volume / Fraction of Fa absorbed via transit compartment / Fraction of dose entering gut compartment, Fa / MTT / Maximum rate of absorption, ka,max / Peripheral volume / Rate constant for formation of M2 from gut / Rate constant for formation of M20 from gut / Zero-order absorption duration / Diarrhea effect on Fa / Km: final population model; for Km: Km for saturable absorption
[2] = assay type: in vivo, human; details: geometric mean (%CV)
In short: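 Semimechanistic nonlinear mixed-effect population PK model with gut and hepatic CYP3A metabolism and a well-stirred liver model. Individual post hoc parameters simulated single oral doses (200 mg; cycle 1 day 1 starting 150 or 200 mg). Parent AUC0−∞ = Dose×F/CL. […] Cmax was taken from predicted profiles. Results are geometric mean (%CV).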

[3] = Noncompartmental analysis of absolute bioavailability study JPBS; assay type: in vivo, human
[4] = Simulated Day 1 and steady-state exposures in MONARCH 2; assay type: in vivo, human; details: MONARCH 2 and MONARCH 3, simulated exposures
In short: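 Breast cancer patients on endocrine therapy were grouped as East Asian (Japanese, Korean, Taiwanese) or non-East Asian. Each patient's post hoc parameters came from a mechanistic NONMEM model, with dosage averaged over the study. Simulations covered cycle 1 day 1 after the starting dose (150 or 200 mg) and steady state after 56 days of 12-hourly dosing. Read-outs were geometric mean (%CV) Cmax, Cmin and dosing-interval AUC for parent, M2, M20 and total actives.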

[5] = cited from earlier work
[6] = cited from earlier work; remark: listed apart in the source
[7] = Healthy subjects, 200 mg single oral dose, N = 65
[8] = JPBL (patients), 150 mg single oral dose, N = 326
[9] = JPBL (patients), 200 mg single oral dose, N = 142
[10] = JPBN (patients), 200 mg single oral dose, N = 132
[11] = Patients, 200 mg single oral dose, N = 421
[12] = NCA (200 mg), JPBS healthy subjects N = 8, geometric mean (%CV)
[13] = coadministration with clarithromycin (CYP3A inhibitor)
[14] = coadministration with rifampicin (CYP3A inducer)

## CCN1CCN(Cc2ccc(Nc3ncc(F)c(-c4cc(F)c5nc(CO)n(C(C)C)c5c4)n3)nc2)CC1 [M20]
[1]; Bootstrap median (95% CI)
  CLint of M20 in liver: 454 (417–489) L/h
[1]; Estimate (%SEE)
  CLint of M20 in liver: 431 (2.00) L/h
[2]; [7]
  AUC0−∞: 3450 (34.4) ng·h/mL
  Apparent hepatic clearance: 23.9 (23.7) L/h
  Cmax: 49.1 (32.5) ng/mL
  Half-life: 20.3 (21.3) h
[2]; [8]
  AUC0−∞: 2870 (69.6) ng·h/mL
  Apparent hepatic clearance: 22.5 (44.3) L/h
  Cmax: 59.3 (78.7) ng/mL
  Half-life: 14 (62.5) h
[2]; [9]
  AUC0−∞: 3020 (72.8) ng·h/mL
  Apparent hepatic clearance: 25.8 (43.3) L/h
  Cmax: 66.1 (82.8) ng/mL
  Half-life: 13 (70.1) h
[2]; [10]
  AUC0−∞: 2750 (55.0) ng·h/mL
  Apparent hepatic clearance: 26.2 (33.5) L/h
  Cmax: 39.4 (56.0) ng/mL
  Half-life: 19.4 (72.7) h
[2]; [11]
  AUC0−∞: 3240 (74.7) ng·h/mL
  Apparent hepatic clearance: 23.7 (52.1) L/h
  Cmax: 48.8 (83.0) ng/mL
  Half-life: 17.5 (62.5) h
[3]; [12]
  AUC0−∞: 3260 (26) ng·h/mL
  Cmax: 55.7 (26) ng/mL
  Half-life: 35.3 (16) h

## Cc1nc2c(F)cc(-c3nc(Nc4ccc(CN5CCNCC5)cn4)ncc3F)cc2n1C(C)C [M2]
[1]; Bootstrap median (95% CI)
  CLint of M2 in liver: 241 (218–271) L/h
[1]; Estimate (%SEE)
  CLint of M2 in liver: 254 (2.06) L/h
[2]; [7]
  AUC0−∞: 1690 (39.9) ng·h/mL
  Apparent hepatic clearance: 22.9 (28.4) L/h
  Cmax: 28.8 (36.1) ng/mL
  Half-life: 21.2 (25.8) h
[2]; [8]
  AUC0−∞: 1640 (70.2) ng·h/mL
  Apparent hepatic clearance: 18.3 (49.9) L/h
  Cmax: 33.6 (70.4) ng/mL
  Half-life: 17.2 (65.1) h
[2]; [9]
  AUC0−∞: 1820 (72) ng·h/mL
  Apparent hepatic clearance: 20.9 (48.1) L/h
  Cmax: 40.2 (73.9) ng/mL
  Half-life: 16 (73.6) h
[2]; [10]
  AUC0−∞: 1620 (55.0) ng·h/mL
  Apparent hepatic clearance: 23.9 (35.3) L/h
  Cmax: 26.9 (54.7) ng/mL
  Half-life: 21.3 (73.5) h
[2]; [11]
  AUC0−∞: 1790 (71.6) ng·h/mL
  Apparent hepatic clearance: 21.5 (54.3) L/h
  Cmax: 30.3 (75.7) ng/mL
  Half-life: 19.3 (65.4) h
[3]; [12]
  AUC0−∞: 1450 (19) ng·h/mL
  Cmax: 31.7 (22) ng/mL
  Half-life: 72.6 (23) h

## CCN1CCN(Cc2ccc(Nc3ncc(F)c(-c4cc(F)c5nc(C)n(C(C)C)c5c4)n3)nc2)CC1 [Abemaciclib]
[1]; adults
  effect of body weight on abemaciclib exposure: no clinically significant effect
[1]; crossover food effect study
  difference in absorption parameters between the fasted state, a standard meal, and a high-fat meal: no significant difference
[1]; Bootstrap median (95% CI)
  Absorption lag time: 1.76 (1.69–1.80) h
  CLint to form M2 in liver: 235 (199–284) L/h
  CLint to form M20 in liver: 700 (627–775) L/h
  Central volume: 604 (563–635) L
  Fraction of Fa absorbed via transit compartment: 0.479 (0.453–0.507)
  Fraction of dose entering gut compartment, Fa: 0.882 (0.874–0.890)
  MTT: 1.52 (1.43–1.62) h
  Maximum rate of absorption, ka,max: 97.6 (85.0–111) µmol/h
  Peripheral volume: 152 (132–184) L
  Rate constant for formation of M2 from gut: 0.401 (0.366–0.432) /h
  Rate constant for formation of M20 from gut: 0.306 (0.276–0.339) /h
  Zero-order absorption duration: 3.04 (2.52–3.84) h
[1]; Bootstrap median (95% CI), logit parameter
  Diarrhea effect on Fa: −0.0079 (−1.29, 2.65 × 10^−7)
[1]; Estimate (%SEE)
  Absorption lag time: 1.74 h and 1.74 (0.538) h
  CLint to form M2 in liver: 280 (0.436) L/h
  CLint to form M20 in liver: 705 (0.421) L/h
  Central volume: 588 (2.81) L
  Fraction of Fa absorbed via transit compartment: 0.458 (0.336)
  Fraction of dose entering gut compartment, Fa: 0.868 (0.0583)
  MTT: 1.44 h and 1.44 (3.68) h
  Maximum rate of absorption, ka,max: 91.1 µmol/h and 91.1 (3.96) µmol/h
  Peripheral volume: 159 (0.421) L
  Rate constant for formation of M2 from gut: 0.361 (0.479) /h
  Rate constant for formation of M20 from gut: 0.284 (0.468) /h
  Zero-order absorption duration: 3.18 h and 3.18 (10.3) h
[1]; Estimate (%SEE), on the logit parameter for Fa
  Diarrhea effect on Fa: −0.417 (7.99)
[1]; human, plasma, oral
  clearance: 380 mL/min
[1]; human, plasma, oral, Bootstrap median (95% CI)
  Km: 51.8 µM
[1]; human, plasma, oral, Estimate (%SEE)
  Km: 52.7 µM
[1]; in the absence of drug, metabolism-susceptible pathway
  intrinsic ka (absorption rate constant): 1.73 h⁻¹
[1]; in vivo
  absorbed amount absorbed via the zero-order route: 54.2%
  dose either not absorbed or lost as other metabolites: 13.2%
  total administered dose absorbed either as abemaciclib, M2, or M20: 86.8%
  typical total CLint of unbound abemaciclib that resulted in formation of M2 and M20: 985 L/h
[1]; saturable absorption from final transit compartment
  amount that results in half maximal absorption rate: 27 mg
[1]; saturable absorption from final transit compartment to liver
  typical ka,max: 46.2 mg/h
[2]; [7]
  Hepatic clearance: 23.8 (30.3) L/h
[2]; [8]
  Hepatic clearance: 25.1 (21) L/h
[2]; [9]
  Hepatic clearance: 26 (25.7) L/h
[2]; [10]
  Hepatic clearance: 24.3 (24.9) L/h
[2]; [11]
  Hepatic clearance: 21.8 (39.8) L/h
[3]; [12]
  Hepatic clearance: 24.0 (27) L/h
[3]; human, plasma, oral, 200 mg
  AUC(0-inf): 3730 ng·h/mL
  Cmax: 114 ng/mL
  bioavailability: 44.8%
[4]
  effect of East Asian ethnicity on abemaciclib PK: no effect
[5]; [13]
  increase of abemaciclib AUC: 237%
  increase of abemaciclib Cmax: 30%
[5]; [14]
  reduction of abemaciclib area under the curve (AUC): 95%
  reduction of abemaciclib maximum plasma concentration (Cmax): 92%
[6]
  parent drug renally excreted: 3%
[6]; in patients
  mean terminal elimination half-life: approximately 24 hours
[6]; phase I cancer patient population
  median time to maximum plasma concentration: approximately 8 hours

Reference: article PMC7499187 (CPT: Pharmacometrics & Systems Pharmacology, 2020)
